Residue numbers refer to the chain shown, from its start.
Columns and labels:
[1] = target: T1, Penicillin-binding protein 2X (Streptococcus pneumoniae R6) (UniProt P59676); assay: Inhibition of penicillin-sensitive Streptococcus pneumoniae R6 PBP2x using S2d as substrate assessed as residual activity at 1 mM incubated for 60 mins prior to substrate addition by DTNB-based spectrophotometry
T1 sequence (whole entry): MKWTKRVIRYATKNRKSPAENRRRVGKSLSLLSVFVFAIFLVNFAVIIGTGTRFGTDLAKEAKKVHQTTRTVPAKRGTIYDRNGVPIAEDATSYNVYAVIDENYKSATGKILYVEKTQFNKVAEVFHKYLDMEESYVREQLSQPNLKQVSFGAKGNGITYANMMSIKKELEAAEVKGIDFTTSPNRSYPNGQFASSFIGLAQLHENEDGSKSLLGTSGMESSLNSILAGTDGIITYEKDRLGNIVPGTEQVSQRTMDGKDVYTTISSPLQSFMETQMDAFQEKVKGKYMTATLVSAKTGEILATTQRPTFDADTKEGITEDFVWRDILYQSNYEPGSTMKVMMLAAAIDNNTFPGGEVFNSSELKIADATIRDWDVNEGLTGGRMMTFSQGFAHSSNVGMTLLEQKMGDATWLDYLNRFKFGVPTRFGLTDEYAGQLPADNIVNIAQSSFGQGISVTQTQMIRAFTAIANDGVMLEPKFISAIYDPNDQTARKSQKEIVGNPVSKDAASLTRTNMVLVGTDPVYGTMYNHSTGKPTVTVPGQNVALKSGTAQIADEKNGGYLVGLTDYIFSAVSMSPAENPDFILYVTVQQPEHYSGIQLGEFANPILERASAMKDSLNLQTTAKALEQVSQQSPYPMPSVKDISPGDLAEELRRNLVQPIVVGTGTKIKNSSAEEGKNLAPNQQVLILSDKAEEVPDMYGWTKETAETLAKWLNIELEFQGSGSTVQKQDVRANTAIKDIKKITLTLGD
Outline: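 S. pneumoniae PBP2x-R6, 0.09 µM, pre-incubated with inhibitor in 10 mM sodium phosphate pH 7.0 with 0.01 mg/mL BSA, 60 min, 25 °C; 1% DMF final. S2d (1 mM) plus DTNB (1 mM) then added; residual activity taken from initial hydrolysis rate at 412 nm, corrected for spontaneous hydrolysis; triplicates, six no-inhibitor controls per plate.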

Staphylococcus aureus = assay: Inhibition of penicillin-resistant Staphylococcus aureus PBP2a assessed as residual activity at 1 mM incubated for 4 hrs prior to prior to fluoresceyl-ampicillin labelling measured after 20 mins by SDS-PAGE analysis
Streptococcus pneumoniae [2] = assay: Inhibition of Streptococcus pneumoniae PBP1b assessed as residual activity at 1mM incubated for 60 mins prior to fluoresceyl-ampicillin labelling measured after 20 mins by SDS-PAGE analysis in the presence of triton X 100
Outline: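 Assay A: purified S. pneumoniae PBP1b (0.7 µM) pre-incubated with inhibitor in 10 mM sodium phosphate pH 7.0, 60 min, 25 °C, 0.01% Triton X-100. Remaining active enzyme labelled with fluoresceyl-ampicillin (10 µM), 20 min; reaction stopped, run on SDS-PAGE, fluorescence of the band quantified as residual activity.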

Streptococcus pneumoniae [3] = assay: Inhibition of Streptococcus pneumoniae PBP1b using PATP thioester as substrate assessed as residual activity at 100 uM incubated for 60 mins prior to substrate addition by DNTB-based spectrophotometry in the presence of triton X 100
Outline: (§1)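 Assay B: S. pneumoniae PBP1b (0.2 µM) pre-incubated with inhibitor 60 min at 25 °C in 10 mM sodium phosphate pH 7.0, 100 mM D-alanine, 0.01 mg/mL BSA, 0.01% Triton X-100. Residual activity from initial rates of PATP thioester (5 mM) hydrolysis with DTNB (1.0 mM); IC50 by non-linear regression of residual activity across concentrations.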

Enterococcus faecium = assay: Inhibition of penicillin-resistant Enterococcus faecium PBP5fm assessed as residual activity at 1 mM incubated for 4 hrs prior to prior to fluoresceyl-ampicillin labelling measured after 20 mins by SDS-PAGE analysis
[4] = target: D-alanyl-D-alanine carboxypeptidase (Actinomadura sp. R39) (UniProt P39045); assay: Inhibition of Actinomadura sp. R39 PBP using S2d as substrate assessed as residual activity at 1 mM incubated for 60 mins prior to substrate addition by DTNB-based spectrophotometry
Sequence of D-alanyl-D-alanine carboxypeptidase (Actinomadura sp. R39) (P39045 whole entry): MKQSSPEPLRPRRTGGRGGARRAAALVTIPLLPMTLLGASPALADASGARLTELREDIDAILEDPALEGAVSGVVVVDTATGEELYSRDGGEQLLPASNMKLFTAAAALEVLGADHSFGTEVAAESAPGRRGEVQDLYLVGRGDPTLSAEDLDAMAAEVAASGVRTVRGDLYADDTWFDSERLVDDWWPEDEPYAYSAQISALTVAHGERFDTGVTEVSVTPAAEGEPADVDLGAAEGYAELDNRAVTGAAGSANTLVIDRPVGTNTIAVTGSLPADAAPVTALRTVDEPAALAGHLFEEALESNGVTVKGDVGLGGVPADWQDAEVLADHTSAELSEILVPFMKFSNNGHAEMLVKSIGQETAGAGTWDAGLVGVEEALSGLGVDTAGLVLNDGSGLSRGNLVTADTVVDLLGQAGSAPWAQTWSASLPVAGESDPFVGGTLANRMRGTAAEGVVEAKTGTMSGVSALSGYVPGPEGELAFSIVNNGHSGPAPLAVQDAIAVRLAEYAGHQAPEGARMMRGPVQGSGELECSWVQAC
Outline: (§2)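 R39 (Actinomadura, prepared per Granier), 3.5 nM, pre-incubated with inhibitor 60 min at 25 °C in 10 mM sodium phosphate pH 7.2, 100 mM NaCl, 100 mM D-alanine, 0.01 mg/mL BSA; inhibitors from DMF stock, 1% DMF final. Residual activity from initial rate of S2d (1 mM) hydrolysis with DTNB (1 mM), read at 412 nm, corrected for spontaneous hydrolysis; triplicates, uninhibited control six replicates per plate.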

[5] = target: T2, Penicillin-binding protein 2x (Streptococcus pneumoniae serotype 4 (strain ATCC BAA-334 / TIGR4)) (UniProt P14677); assay: Inhibition of penicillin-resistant Streptococcus pneumoniae 5204 PBP2x using S2d as substrate assessed as residual activity at 1 mM incubated for 4 hrs prior to substrate addition by DNTB-based spectrophotometry
T2 sequence (whole entry): T1 sequence (whole entry) with M385T

[6] = Inhibition of Streptococcus pneumoniae PBP1b using PATP thioester as substrate incubated for 60 mins prior to substrate addition by DNTB-based spectrophotometry in the presence of triton X 100; outline: as §1
[7] = target: T2, Penicillin-binding protein 2x (Streptococcus pneumoniae serotype 4 (strain ATCC BAA-334 / TIGR4)); assay: Inhibition of penicillin-resistant Streptococcus pneumoniae 5204 PBP2x using S2d as substrate assessed as residual activity at 1 mM incubated for 4 hrs prior to substrate addition by DNTB-based spectrophotometry in the presence of triton X 100
[8] = target: T3, D-alanyl-D-alanine carboxypeptidase (Actinomadura sp. R39, UniProt P39045); assay: Inhibition of Actinomadura sp. R39 PBP using S2d as substrate incubated for 60 mins prior to substrate addition by DTNB-based spectrophotometry
T3 sequence (P39045 whole entry): as above
Outline: (§3)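 PBP purified per earlier method. Pre-incubation: enzyme with inhibitor (DMF stock, 1% DMF final) at 25 °C for 60 min. Buffer for R39 (3.5 nM): 10 mM sodium phosphate pH 7.2, 100 mM NaCl, 100 mM D-alanine, 0.01 mg/mL BSA. Buffer for PBP2xR6: 10 mM sodium phosphate pH 7.0, 0.01 mg/mL BSA. S2d (1 mM) and DTNB (1 mM) then added. Initial hydrolysis rate read at 412 nm. Triplicates. IC50 by non-linear regression of residual activity over a concentration range, with 0.01% Triton X-100.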

[9] = target: T4, Penicillin-binding protein 2X (Streptococcus pneumoniae R6, UniProt P59676); assay: Inhibition of penicillin-sensitive Streptococcus pneumoniae R6 PBP2x using S2d as substrate incubated for 60 mins prior to substrate addition by DTNB-based spectrophotometry; outline: as §3
T4 sequence (P59676 whole entry): T1 sequence (whole entry)

[10] = target: T1, Penicillin-binding protein 2X (Streptococcus pneumoniae R6); assay: Inhibition of penicillin-sensitive Streptococcus pneumoniae R6 PBP2x using S2d as substrate assessed as residual activity at 1 mM incubated for 60 mins prior to substrate addition by DTNB-based spectrophotometry in presence of triton X 100
Outline: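 PBP2xR6 (0.09 µM) pre-incubated with inhibitor for 60 min at 25 °C in 10 mM sodium phosphate pH 7.0, 0.01 mg/mL BSA, with 0.01% Triton X-100. 1% DMF final. S2d (1 mM) and DTNB (1 mM) then added. Initial hydrolysis rate read at 412 nm. Triplicates. Uninhibited activity from six replicates per plate.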

[11] = target: D-alanyl-D-alanine carboxypeptidase (Actinomadura sp. R39) (UniProt P39045); assay: Inhibition of Actinomadura sp. R39 PBP using S2d as substrate assessed as residual activity at 1 mM incubated for 60 mins prior to substrate addition by DTNB-based spectrophotometry in presence of triton X 100; outline: as §2
Streptococcus pneumoniae [12] = assay: Inhibition of Streptococcus pneumoniae PBP1b using PATP thioester as substrate assessed as residual activity at 1 mM incubated for 60 mins prior to substrate addition by DNTB-based spectrophotometry in the presence of triton X 100; outline: as §1
[13] = target: T3, D-alanyl-D-alanine carboxypeptidase; assay: Binding affinity to Actinomadura sp. R39 PBP

Row | SMILES | Activity [1] [%] | Activity (Staphylococcus aureus) [%] | Activity (Streptococcus pneumoniae [2]) [%] | Activity (Streptococcus pneumoniae [3]) [%] | Activity (Enterococcus faecium) [%] | Activity [4] [%] | Activity [5] [%] | IC50 [6] [µM] | Activity [7] [%] | IC50 [8] [µM] | IC50 [9] [µM] | Activity [10] [%] | Activity [11] [%] | Activity (Streptococcus pneumoniae [12]) [%] | Ki [13] [µM]
1 | COc1ccc(C(=O)NCB(O)O)cc1 | 81 | 92 | 38 | 82 | 81 | 50 | 94 | – | – | – | – | – | – | – | –
2 | O=C(NCB(O)O)c1c(F)cccc1F | 40 | 91 | – | 7 | 88 | 6 | – | 7 | 86 | 35 | 906 | – | – | – | –
3 | COc1ccc(C(=O)NCB(O)O)c(OC)c1 | – | 91 | 18 | 76 | 86 | – | – | – | 97 | – | – | 69 | 69 | – | –
4 | CC(=O)NCB(O)O | 100 | – | – | – | – | 74 | 97 | – | – | – | – | – | – | 87 | –
5 | O=C(Cc1ccccc1[N+](=O)[O-])NCB(O)O | 31 | 85 | – | 52 | 84 | 52 | 86 | – | – | – | 339 | – | – | – | –
6 | O=C(NCB(O)O)c1cccs1 | – | – | – | – | – | – | – | – | – | – | – | 66 | 73 | – | –
7 | O=C(Cc1ccc(Cl)cc1)NCB(O)O | 32 | 89 | 20 | 69 | 88 | 71 | – | – | 82 | – | 376 | – | – | – | –
8 | COc1cccc(OC)c1C(=O)NCC(=O)O | – | – | – | – | – | 87 | – | – | – | – | – | – | – | – | –
9 | O=C(NCB(O)O)c1ccccc1 | 78 | 81 | 56 | – | 79 | – | 81 | – | – | – | – | – | 80 | – | –
10 | O=C(NCB(O)O)c1ccccc1[N+](=O)[O-] | – | 92 | – | 24 | 88 | – | – | – | 108 | 0.6 | 138 | 21 | 0 | – | 0.36
11 | O=C(CCC1CCCC1)NCB(O)O | 79 | 100 | 59 | – | 85 | 71 | – | – | 98 | – | – | – | – | – | –
12 | O=C(Cc1ccccc1Cl)NCB(O)O | 26 | 77 | 24 | 96 | 88 | 57 | 90 | – | – | – | 649 | – | – | – | –
13 | O=C(Cc1ccccc1)NCB(O)O | 57 | 90 | – | – | 83 | 29 | – | – | 97 | 320 | – | – | – | 56 | 125
14 | COc1ccc(C(=O)NCB(O)O)cc1OC | 82 | 75 | 90 | – | 78 | 81 | – | – | 98 | – | – | – | – | – | –
15 | O=C(NCB(O)O)c1ccccc1F | 56 | 88 | – | 14 | 83 | 30 | – | – | 106 | 505 | – | – | – | – | –
16 | O=C(NCB(O)O)c1ccccc1C(F)(F)F | 44 | – | 69 | – | – | 5 | 109 | – | – | 15 | 481 | – | – | – | –
17 | O=C(NCB(O)O)c1ccccc1Cl | – | 81 | – | 20 | 97 | – | – | – | 70 | 85 | 262 | 31 | 15 | – | 42
18 | COc1ccccc1C(=O)NCB(O)O | 86 | – | – | 67 | – | 43 | 99 | – | – | – | – | – | – | 1 | –
19 | O=C(NCB(O)O)c1ccc(Cl)cc1 | 89 | 100 | 29 | 70 | 93 | 73 | 101 | – | – | – | – | – | – | – | –
20 | NCB(O)O | – | – | – | – | – | 99 | – | – | – | – | – | – | – | – | –
